Screening results (PubChem BioAssay)
The list is not random: actives were taken first. Their share in the collection is about 1.7%.
HNF4A DNA FP = change in binding of human HNF4A to DNA, primary screen, biochemical, fluorescence polarization, FITC-DNA. AID 1224865, 2016. 360,000 compounds, 0.3% hits. activity change, % at 10 µM. Hepatocyte nuclear factor 4-alpha (Homo sapiens), P41235. 1 h; in the data active = activity change above about 30%, passing the limit was not always enough
TPT1 inh = Candida albicans TPT1 enzyme inhibitors, primary screen, biochemical, fluorescence polarization | tRNA 2'-phosphotransferase TPT1 (Candida albicans SC5314) | recombinant caTPT1, FP RNA substrate dephosphorylation | inhibition, % at 5 µM | 300,000 compounds, 0.81% hits | AID 1962, 2009;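 active = inhibition above the mean of all tested compounds plus 3 SD, set per screening campaign, cut at about 24% in these data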
CSN inh = inhibitors of CSN-mediated cullin deneddylation, primary screen, biochemical, fluorescence polarization, uHTS; COP9 signalosome complex subunit 5 (Homo sapiens), Q92905; Purified CSN, SCF-Nedd8-OG deneddylation; inhibition, % at 12.5 µM; 360,000 compounds, 0.38% hits; AID 651999, 2013;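 active = pattern-corrected inhibition above about 35%, with an unprinted fluorescence ratio check between 0.5 and 1.5, limit read from the data, passing the limit was not always enough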
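assay system = purified human Csn5 enzyme expressed in HEK293T cells | amount = 0.24 nM enzyme | buffer or medium = Tris/NaCl/DTT buffer, pH 7.5 | reagent = 10 nM SCFSkp2-Nedd8OG | compound = one concentration, 12.5 µM, 0.25% DMSO | times = 90 min reaction at room temperature | signal = FP | read-out basis = % inhibition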
Rev-erbA mod = modulators of Rev-erb alpha DNA binding, primary screen, biochemical, FITC-DNA, fluorescence polarization, uHTS; Nuclear receptor subfamily 1 group D member 1 (Homo sapiens), P20393; Rev-erbα–FITC-DNA binding, 90 min; activity, % at 10 µM; 370,000 compounds, 0.79% hits;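 active = activity above about 14%, limit read from the data; passing the limit was not always enough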
Target sequence (P20393 whole entry, looked up): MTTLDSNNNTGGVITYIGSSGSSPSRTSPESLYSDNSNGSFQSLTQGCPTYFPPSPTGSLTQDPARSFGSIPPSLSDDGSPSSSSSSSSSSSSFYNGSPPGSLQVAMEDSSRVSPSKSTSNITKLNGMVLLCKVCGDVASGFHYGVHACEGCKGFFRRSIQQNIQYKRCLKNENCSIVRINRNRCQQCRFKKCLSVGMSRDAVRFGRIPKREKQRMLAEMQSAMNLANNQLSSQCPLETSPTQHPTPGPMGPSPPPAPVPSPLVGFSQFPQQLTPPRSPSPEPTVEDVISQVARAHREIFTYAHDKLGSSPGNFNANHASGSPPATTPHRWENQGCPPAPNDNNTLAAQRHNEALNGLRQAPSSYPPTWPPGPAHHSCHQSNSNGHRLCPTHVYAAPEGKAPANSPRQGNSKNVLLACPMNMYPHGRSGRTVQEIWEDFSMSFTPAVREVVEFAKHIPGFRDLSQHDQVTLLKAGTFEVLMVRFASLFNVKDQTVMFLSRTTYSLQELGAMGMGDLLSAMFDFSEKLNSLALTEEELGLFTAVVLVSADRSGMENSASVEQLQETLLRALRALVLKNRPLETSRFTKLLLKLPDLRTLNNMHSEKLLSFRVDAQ
CSN5 deneddyl = Csn5 deneddylation inhibitors, confirmation, biochemical, fluorescence polarization, single concentration, SCF-Nedd8OG substrate; shares compounds with CSN inh; inhibition, % at 16.6 µM; 540 compounds, 62% hits; Csn5 deneddylation of SCF-Nedd8OG, 90 min; in the data active = inhibition above about 50%
MMP2 cntr CSN = MMP-2 protease inhibition counter-screen, confirmation, counter-screen for CSN deneddylation inhibitor project, biochemical, fluorescence, single concentration; inhibition, % at 16.6 µM; recombinant MMP-2, FRET substrate fluorescence, 60 min; 540 compounds, 33% hits; AID 720655, 2013; shares compounds with CSN inh;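 active = corrected plate-normalized z-score of 5 or more, or -5 or less, or inhibition of 15% or more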
Thrombin counter = thrombin (bovine) inhibition, counter-screen for CSN hits; shares compounds with CSN inh; bovine thrombin cleavage of Ub4-pepOG, fluorescence polarization; inhibition, % at 16.6 µM; 540 compounds, 49% hits; AID 720656;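 active = inhibition at or above a set limit, with a fluorescence interference ratio between 0.5 and a set maximum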
HNF4A confirm = change in HNF4A binding to DNA, retest, confirmation, biochemical, fluorescence polarization, FITC-DNA. shares compounds with HNF4A DNA FP. 1 h. activity change, % at 12.5 µM. 210 compounds, 99% hits. AID 1224897, 2016; call rule not given here
NR1D1 mod conf = modulators of Rev-erb alpha DNA binding, confirmation, biochemical, FITC-DNA, fluorescence polarization, single point; shares compounds with Rev-erbA mod; 90 min; activation, % at 25 µM; 3,000 compounds, 61% hits;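 active = activation at or above a set limit, or at least 3 SD above the negative control mean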
RORg DNA counter = modulation of RORgamma DNA binding, dose response, counter-screen for Rev-erb alpha modulator project, biochemical, fluorescence polarization, FITC-DNA; shares compounds with Rev-erbA mod; purified RORgamma protein-FITC-DNA binding; IC50, µM; 910 compounds, 8% hits;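 active = Compounds whose fitted half-maximal concentration for disrupting protein-DNA binding is below 10 micromolar; the record names Rev-erb in its text, so the target is in doubt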
A number is an active result.

How did COC1CC2C=C(C)C=CC=CC(=O)NC(c3ccccc3)CC=CCCC(O)CC(=O)C2=C1O (stereo not given) do in these assays?
HNF4A DNA FP: inactive; CSN inh: inactive; Rev-erbA mod: inactive

How did COC(=O)C1=C(c2ccc(F)cc2F)C[C@@H]2CC[C@H]1N2C(=O)NCCCOC(C)C do in these assays?
HNF4A DNA FP: inactive; CSN inh: inactive; Rev-erbA mod: 19; NR1D1 mod conf: inactive

How did CCOC(=O)/C=C(C)/C=C/CC(C)CCCC(C)C (stereo not given) do in these assays?
Rev-erbA mod: inactive

Results for NC(=O)c1ccc(N=Cc2c(O)n(Cc3ccco3)c(=O)[nH]c2=O)cc1 ?
HNF4A DNA FP: inactive; TPT1 inh: inactive; CSN inh: 45; Rev-erbA mod: inactive; CSN5 deneddyl: inactive; MMP2 cntr CSN: 55; Thrombin counter: inactive

Results for c1ccc(N2[C@@H]3CC[C@H]2c2ccccc2C3)cc1 ?
HNF4A DNA FP: inactive; CSN inh: inactive; Rev-erbA mod: inactive

What do the screens show for `Cc1nc2c(=O)n(C)c(=O)nc-2n(C)n1`?
HNF4A DNA FP: 78; TPT1 inh: inactive; CSN inh: 63; Rev-erbA mod: inactive; CSN5 deneddyl: inactive; MMP2 cntr CSN: inactive; Thrombin counter: inactive

Results for CCCCCn1c(=O)c(C(=O)Nc2ccccc2S(N)(=O)=O)c(O)c2ccccc21 ?
HNF4A DNA FP: inactive; TPT1 inh: inactive; CSN inh: inactive; Rev-erbA mod: 43; NR1D1 mod conf: inactive

Results for CN(C)c1ccc(/C=C/C=C2/C(=O)NC(=O)N(c3ccccc3)C2=O)cc1 ?
HNF4A DNA FP: inactive; CSN inh: 38; Rev-erbA mod: inactive; CSN5 deneddyl: 72; MMP2 cntr CSN: inactive; Thrombin counter: inactive

How did C=CCC1(C(C)CCC)C(=O)N=C(S)NC1=O (stereo not given) do in these assays?
Rev-erbA mod: inactive

Results for N#Cc1ccccc1Cn1cc(C(=O)c2cccs2)c2ccccc21 ?
HNF4A DNA FP: inactive; TPT1 inh: inactive; CSN inh: inactive; Rev-erbA mod: 25; NR1D1 mod conf: inactive

What do the screens show for `O=c1[nH]c(O)c(N=Nc2cc([N+](=O)[O-])ccc2O)c(=O)[nH]1`?
HNF4A DNA FP: inactive; TPT1 inh: inactive; CSN inh: inactive; Rev-erbA mod: 20; NR1D1 mod conf: inactive

What do the screens show for `O=c1[nH]c(=O)n(Cc2ccco2)c(O)c1C=NCc1cccs1`?
HNF4A DNA FP: inactive; TPT1 inh: inactive; CSN inh: inactive; Rev-erbA mod: inactive

What do the screens show for `Cc1ccc(N2C(=O)NC(=O)/C(=C/c3ccc(-c4ccc(C(=O)O)c(Cl)c4)o3)C2=O)cc1`?
HNF4A DNA FP: inactive; TPT1 inh: inactive; CSN inh: inactive; Rev-erbA mod: inactive

How did C[C@H]1CC[C@@H]2[C@@H](C)[C@H]3[C@H](C[C@H]4[C@@H]5CC=C6C[C@@H](O[C@@H]7O[C@H](CO)[C@H](O)[C@H](O[C@@H]8O[C@H](CO)[C@@H](O)[C@H](O)[C@H]8O)[C@H]7O[C@@H]7O[C@@H](C)[C@H](O)[C@@H](O)[C@H]7O)CC[C@]6(C)[C@H]5CC[C@]34C)N2C1 do in these assays?
HNF4A DNA FP: 44; TPT1 inh: 28; CSN inh: inactive; Rev-erbA mod: inactive; HNF4A confirm: 40

How did CCCCCCn1c(O)c(C=Nc2ccccc2N2CCOCC2)c(=O)[nH]c1=S do in these assays?
HNF4A DNA FP: 74; TPT1 inh: inactive; CSN inh: inactive; Rev-erbA mod: 54; NR1D1 mod conf: inactive

How did COc1ccc(-n2nnnc2C(c2cccs2)N2CCC3(CC2)C(=O)NCN3c2ccccc2)cc1 (stereo not given) do in these assays?
HNF4A DNA FP: inactive; CSN inh: inactive; Rev-erbA mod: inactive

Results for O=c1[nH]c2ccccc2n1C1CCN(C(c2ccccc2OC(F)(F)F)c2nnnn2Cc2ccccc2)CC1 (stereo not given) ?
HNF4A DNA FP: inactive; CSN inh: inactive; Rev-erbA mod: inactive

What do the screens show for `CCOC(=O)c1c(N)n(CCCOC(=O)c2ccco2)c2nc3ccccc3nc12`?
HNF4A DNA FP: inactive; TPT1 inh: inactive; CSN inh: inactive; Rev-erbA mod: inactive

Results for O=C(Nc1ccccc1)N1Cc2ccccc2-n2nncc2C1 ?
HNF4A DNA FP: inactive; CSN inh: inactive; Rev-erbA mod: inactive

Results for COc1ccc(CCn2c(O)c(C=Nc3ccc(F)cc3)c(=O)[nH]c2=O)cc1OC ?
HNF4A DNA FP: inactive; TPT1 inh: inactive; CSN inh: inactive; Rev-erbA mod: 130; NR1D1 mod conf: 69; RORg DNA counter: inactive

How did CCCOP(=O)(OCCC)C(NC(=O)c1ccccc1)=C(Cl)Cl do in these assays?
HNF4A DNA FP: inactive; TPT1 inh: inactive; CSN inh: inactive; Rev-erbA mod: inactive

How did O=C(c1cccs1)c1cn(Cc2ccccc2Cl)c2ccccc12 do in these assays?
HNF4A DNA FP: inactive; TPT1 inh: inactive; CSN inh: inactive; Rev-erbA mod: inactive

What do the screens show for `CCOc1cc(C)cc2oc(=O)c3c(c12)CCCC3`?
HNF4A DNA FP: inactive; TPT1 inh: inactive; CSN inh: inactive; Rev-erbA mod: 27; NR1D1 mod conf: inactive

Results for CCCCCCCn1c(=O)c(C(=O)Nc2cnccn2)c(O)c2ccccc21 ?
HNF4A DNA FP: inactive; TPT1 inh: inactive; CSN inh: inactive; Rev-erbA mod: 48; NR1D1 mod conf: 43; RORg DNA counter: inactive

Results for COC(=O)C1CC(OC(C)=O)C(=O)[C@H]2C1(C)CC[C@H]1C(=O)OC(c3ccoc3)CC12C (stereo not given in full) ?
Rev-erbA mod: inactive

How did CC(C)(C)n1nnnc1C(c1ccccc1)N1CCC2(CC1)C(=O)NCN2c1ccccc1 (stereo not given) do in these assays?
HNF4A DNA FP: inactive; CSN inh: inactive; Rev-erbA mod: inactive

Results for COC(=O)c1cccc(N=Cc2c(O)n(Cc3ccc(F)cc3)c(=O)[nH]c2=O)c1 ?
HNF4A DNA FP: inactive; TPT1 inh: inactive; CSN inh: inactive; Rev-erbA mod: 616; NR1D1 mod conf: 22

What do the screens show for `O=C(O)c1ccc(N=Cc2c(O)n(Cc3ccc(F)cc3)c(=O)[nH]c2=O)cc1`?
HNF4A DNA FP: inactive; TPT1 inh: inactive; CSN inh: inactive; Rev-erbA mod: inactive
